experiment: Toxicity liver stage against HepG2, at 10uM; format: cell-based; design: test concentration 10 uM, cell line HepG2-A16-CD81EGFP; conditions: human, HepG2-A16-CD81EGFP cells; read-out: INHIBITION
How it was run: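 Uninfected HepG2-A16-CD81EGFP cells, 3 × 10^3 per well, 1536-well, plated on prespotted compound at 10 μM final, parasite-free screening media added to match infected plates; puromycin 10 μM positive, DMSO 0.5% negative; run in parallel with 48 h PbLuc assay at 37 °C, 5% CO2; viability by CellTiter-Glo luminescence, normalized to controls.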

| SMILES | cytotoxicity at 10 µM |
| --- | --- |
| Cc1nc(N2CCN(C)CC2)ncc1C(=O)N1CCCCC1 | 0.305% |
| CCn1cc(S(=O)(=O)NC2CCCC2)cn1 | -7.31% |
| Cc1ccc(C(=O)N2CCCCC2c2[nH]ncc2S(C)(=O)=O)s1 (centres undefined) | -11.4% |
| CCc1nccn1-c1cccc(C2CCCN2S(=O)(=O)N(C)C)n1 (centres undefined) | -9.85% |
| CS(=O)(=O)c1ccc(NC(=O)NC2(c3ccccc3)CCC2)cc1 | 5.64% |
| NC(=O)c1cnn2c1NCC(CNCC1(c3ccccc3)CCCC1)C2 (centres undefined) | -7.38% |
| c1cnn(CC2CN(CCCOc3ccc4c(c3)OCO4)CCO2)c1 (centres undefined) | 0.568% |
| CC(C)N(Cc1ccc(Cl)c(Cl)c1)C(=O)CCn1cncn1 | 6.63% |
| Cn1cnc2c1CCN(C(C(=O)N1CCCCC1)c1ccccc1)C2 (centres undefined) | -5.34% |
| NS(=O)(=O)CCNC(=O)c1nnn(-c2ccc(F)cc2)c1C1CC1 | -14.3% |
| COc1ccc(C(CO)NC(=O)Nc2cccc(C#N)c2)cc1 (centres undefined) | -17.9% |
| O=C(NCC(O)c1ccc(F)c(F)c1)c1cccnc1O (centres undefined) | -13.6% |
| CCc1ncncc1C(=O)NCCN1CCC(C)CC1 | -15.6% |
| CCc1cnc(N2C[C@@H]3[C@@H](C(=O)N(C)C)CCS(=O)(=O)[C@@H]3C2)nc1 | -108% |
| COc1ccc2[nH]cc(-c3ccnc(N4CCC(C)CC4)n3)c2c1 | -7.3% |
| CC[C@H](C)[C@H](N)C(=O)Nc1nc(-c2cnc(N3CCOCC3)nc2)cs1 | -8.72% |
| O=C(O)c1ccc(C2CCCN(C(=O)c3ccc[nH]3)C2)cc1 (centres undefined) | -10.5% |
| Cc1ncccc1Oc1ncnc(N2CCCC(O)(CO)CC2)c1C (centres undefined) | 4.3% |
| CCNc1ncc(C(=O)N2CCc3c(nc(C)nc3N(C)C)C2)cn1 | -3.28% |
| O=C(c1ccncc1F)N1CCCC(c2nccn2CC2CCC2)C1 (centres undefined) | 5.94% |
| O=C1CC2(CCN(CCCO)CC2)CN1Cc1ccc(F)c(F)c1 | -7.73% |
| COCCN(Cc1cnn(C)c1)C(=O)C1CCN(C2CCCCC2)CC1 | 12.6% |

| SMILES | cytotoxicity at 10 µM |
| --- | --- |
| CCCC(=O)Nc1ccc(CC(=O)N(CC)CC2CCCCO2)cc1 (centres undefined) | -9.24% |
| O=C(CCc1cccs1)N1CCc2[nH]nc(COc3ccccc3)c2C1 | 0.621% |
| CCc1nnc(CN(C)c2cc(C)nc3c(C)c(C)nn23)o1 | 0.126% |
| Cc1cncc(C(=O)N2CCNCC2C(=O)Nc2ccc(C)nc2)c1 (centres undefined) | -5.19% |
| COCCc1ncc(CN2CCCC(C(=O)c3ccccc3)C2)cn1 (centres undefined) | -1.38% |
| C=C(C)COc1ccccc1CNC(CC)c1ccnn1C (centres undefined) | -4.7% |
| Clc1ccc(CN2CCC(C3CCN(Cc4cccnc4)CC3)C2)cc1 (centres undefined) | 11.3% |
| Cc1ccc(C(=O)N2CCC3(CCC(=O)N(CC(N)=O)C3)CC2)cc1 | -0.527% |
| CCCc1nc(N2CC[C@@H](c3ccc4ccccc4c3)[C@H](O)C2)no1 | -0.471% |
| CCC(C(=O)NCc1cc(N2CCOCC2)ncn1)n1cccn1 (centres undefined) | 1.44% |
| CN(C)C(=O)CCCNC(=O)C(c1cccc(F)c1)N(C)C (centres undefined) | -25.3% |
| Cc1ccc(C(=O)N2CCC3(CCC(=O)N(CC(N)=O)C3)CC2)c(O)c1 | -11.5% |
| CC(C)Cc1noc(CN(C)C(=O)C2COc3ccccc3C2)n1 (centres undefined) | -9.12% |
| C=Cc1ccc(C(=O)N2CCCC(Nc3ccc(F)cc3)C2)cc1 (centres undefined) | -22.1% |
| Cc1noc(C)c1C1CCCN1C(=O)CN1CC2(CCNCC2)OC1=O (centres undefined) | -5.24% |
| C[C@H](O)CNC(=O)c1cnc(-c2ccccc2)nc1O | -17.8% |
| CSc1ncc(Cl)c(C(=O)NC(Cc2ccccc2)C(=O)O)n1 (centres undefined) | -17.3% |
| CS(=O)(=O)N1CCCC(C(=O)Nc2cnn(Cc3ccc(Cl)cc3)c2)C1 (centres undefined) | -6.5% |
| O=C(CN1CCC(c2ccccc2)C1)NC(=O)NCC(F)(F)F (centres undefined) | -12.1% |
| COCC1CN(Cc2ccc(C)o2)Cc2cnn(CC3CCOCC3)c21 (centres undefined) | 1.87% |
| COCCNC(=O)C[C@@H]1COC[C@H]2CN(CC3CCOCC3)C[C@@H]12 | -92.9% |
| O=C1C[C@@H]2CC[C@H](CN1)N2C(=O)CCc1ccsc1 | -6.06% |
